In ChEMBL document CHEMBL3425440, “ent-Kaurane Diterpenoids from Chinese Liverworts and Their Antitumor Activities through Michael Addition As Detected in Situ by a Fluorescence Probe” (J Med Chem, 2015):
The source made the active and inactive calls. The rule behind the calls is not given here.

Key:
[1] = Cytotoxicity against human PC3 cells assessed as cell viability after 24 hrs by MTT assay; format: functional, cell-based; conditions: PC-3, 24 h
How it was run: (§1)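 Cells grown to about 50−70% confluence at 37 °C, 5% CO2, then exposed to compounds 24 h (DMSO vehicle control, cisplatin positive control). MTT (5 mg/mL stock) added for 4 h, formazan dissolved in DMSO, absorbance read at 570 nm. IC50 derived from percent viability; at least three independent experiments, mean ± SD.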

[2] = test system: DU-145; assay: Cytotoxicity against human DU145 cells assessed as cell viability after 24 hrs by MTT assay; format: functional, cell-based; conditions: DU-145, 24 h; how it was run: as §1
[3] = Cytotoxicity against human RWPE1 cells assessed as cell viability after 24 hrs by MTT assay; format: cell-based; conditions: RWPE-1, 24 h; how it was run: as §1
[4] = test system: MDA-MB-231; assay: Cytotoxicity against human MDA-MB-231 cells assessed as cell viability after 24 hrs by MTT assay; format: functional, cell-based; conditions: MDA-MB-231, 24 h; how it was run: as §1
[5] = test system: NCI-H1299; assay: Cytotoxicity against human NCI-H1299 cells assessed as cell viability after 24 hrs by MTT assay; format: functional, cell-based; conditions: NCI-H1299, 24 h; how it was run: as §1
[6] = test system: K562; assay: Cytotoxicity against human K562 cells assessed as cell viability after 24 hrs by MTT assay; format: functional, cell-based; conditions: K562, 24 h; how it was run: as §1
[7] = Cytotoxicity against human HL60 cells assessed as cell viability after 24 hrs by MTT assay; format: functional, cell-based; conditions: HL-60, 24 h; how it was run: as §1
[8] = test system: PC-3; assay: Reduction in glutathione level in human PC3 cells at 5 uM preincubated for 4 hrs followed by fluorescence probe addition measured after 1 hr by 3-azido-7-(diethylamino)-2H-chromen-2-one fluorescence probe-based confocal microscopic analysis; format: functional, cell-based
How it was run: (§2)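 PC3 cells on glass coverslips treated with compound for 4 h (5 μM NEM as thiol-scavenger control), fixed in cold methanol/acetone (1:1) for 5 min. Stained with 30 μM azidocoumarin probe, which fluoresces on reaction with thiols, for 1 h at room temperature in the dark. Mean cellular fluorescence quantified by confocal microscopy; mean ± SD.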

[9] = test system: LNCaP; assay: Cytotoxicity against human LNCAP cells assessed as cell viability after 24 hrs by MTT assay; format: functional, cell-based; how it was run: as §1
[10] = Cytotoxicity against human SKOV3 cells assessed as cell viability after 24 hrs by MTT assay; format: functional, cell-based; conditions: SK-OV-3, 24 h; how it was run: as §1
[11] = test system: LoVo; assay: Cytotoxicity against human LoVo cells assessed as cell viability after 24 hrs by MTT assay; format: functional, cell-based; how it was run: as §1
[12] = Cytotoxicity against human T24 cells assessed as cell viability after 24 hrs by MTT assay; format: functional, cell-based; conditions: T-24, 24 h; how it was run: as §1
[13] = Cytotoxicity against human SH-SY5Y cells assessed as cell viability after 24 hrs by MTT assay; format: functional, cell-based; how it was run: as §1
[14] = Cytotoxicity against human A172 cells assessed as cell viability after 24 hrs by MTT assay; format: functional, cell-based; conditions: A 172, 24 h; how it was run: as §1
[15] = Cytotoxicity against human Saos2 cells assessed as cell viability after 24 hrs by MTT assay; format: functional, cell-based; conditions: SAOS-2, 24 h; how it was run: as §1
[16] = test system: PC-3; assay: Induction of reactive oxygen species formation in human PC3 cells at 6 uM by DCFH-DA staining-based flow cytometric analysis; format: functional, cell-based; conditions: TDE = time-dependent effect
How it was run: (§3)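 PC3 cells exposed to 6 μM compound for 4 h, with optional 5 mM NAC added 1 h beforehand. Loaded with 10 μM DCFH-DA at 37 °C for 30 min, washed, resuspended in PBS and read at once by flow cytometry. ROS expressed as ratio relative to control; Student's t test.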

[17] = test system: PC-3; assay: Induction of reactive oxygen species formation in human PC3 cells at 6 uM after 4 hrs by DCFH-DA staining-based flow cytometric analysis in presence of antioxidant N-acetylcysteine; format: functional, cell-based; how it was run: as §3
[18] = test system: PC-3; assay: Cytotoxicity against human PC3 cells assessed as decrease in cell viability at 6 uM after 24 hrs by MTT assay in presence of antioxidant N-acetylcysteine; format: functional, cell-based
How it was run: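 PC3 cells pretreated with 5 mM NAC for 1 h, then given 6 μM compound with or without the antioxidant for 24 h. Viability read by MTT (formazan in DMSO, absorbance at 570 nm). Mean ± SD.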

[19] = test system: PC-3; assay: Reduction in total glutathione level in human PC3 cells at 6 uM by DNTB-based assay; format: functional, cell-based; conditions: TDE = time-dependent effect
How it was run: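 PC3 cells exposed to 6 μM compound for the indicated times, lysed by freeze–thaw in protein removal agent and supernatant collected. Total glutathione read with DTNB at 412 nm; GSSG read after masking GSH with 2-vinylpyridine; GSH taken as the difference. Expressed relative to control.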

[20] = test system: PC-3; assay: Reduction in glutathione level in human PC3 cells preincubated for 4 hrs followed by fluorescence probe addition measured after 1 hr by 3-azido-7-(diethylamino)-2H-chromen-2-one fluorescence probe-based confocal microscopic analysis; format: functional, cell-based; how it was run: as §2
[21] = test system: PC-3; assay: Reduction in glutathione level in human PC3 cells at 6 uM preincubated for 4 hrs followed by fluorescence probe addition by 3-azido-7-(diethylamino)-2H-chromen-2-one fluorescence probe-based confocal microscopic analysis; format: functional, cell-based; conditions: TDE = time-dependent effect; how it was run: as §2

SMILES | IC50 [1] | IC50 [2] | IC50 [3] | IC50 [4] | IC50 [5] | IC50 [6] | IC50 [7] | IC50 [9] | IC50 [10] | IC50 [11] | IC50 [12] | IC50 [13] | IC50 [14] | IC50 [15] | also measured
C=C1C(=O)[C@@]23CC[C@H]4[C@@](C)(CCC[C@@]4(C)C(=O)O)[C@@H]2CC[C@]1(O)C3 | 30.1 µM | 48.5 µM | 27 µM | 37.2 µM | 32.8 µM | 9.9 µM | 7.9 µM |  |  |  |  |  |  |  | Activity [8]: Active
C=C1C(=O)[C@H]2C[C@]1(O)CC1=C2[C@]2(C)CCCC(C)(C)[C@H]2CC1 | 2.2 µM | 3.2 µM | 6.3 µM | 3.4 µM | 2.6 µM | 2.2 µM | 1.9 µM | 2.8 µM | 2.9 µM | 2.3 µM | 2.3 µM | 1.6 µM | 2.7 µM | 2.4 µM | Activity [8]: Active
C=C1C(=O)[C@H]2C[C@]1(O)CC1=C2[C@]2(C)CCC[C@](C)(CO)[C@H]2CC1 | 8.2 µM | 9.4 µM | 18.6 µM | 10.4 µM |  |  |  |  |  |  |  |  |  |  | Activity [8]: Active
C=C1C(=O)[C@@]23CC[C@H]4[C@@](C)(CCC[C@@]4(C)C(=O)OC)[C@@H]2CC[C@]1(O)C3 | 6.1 µM | 10.8 µM | 7 µM | 5.2 µM | 9.2 µM | 2.9 µM | 1.5 µM |  |  |  |  |  |  |  | Activity [16]: tde; Activity [17]: inactive; Activity [18]: inactive; Activity [19]: tde; Activity [20]: Dose-dependent effect; Activity [21]: tde
C=C1C[C@@]23CC[C@H]4[C@@](C)(CCC[C@]4(C)C(=O)O)[C@@H]2CC[C@@H]1C3 | > 50 µM | > 50 µM | > 50 µM | > 50 µM | > 50 µM | > 50 µM | > 50 µM | > 50 µM | > 50 µM | > 50 µM | > 50 µM | > 50 µM | > 50 µM | > 50 µM | 
C[C@H]1C(=O)[C@@]23CC[C@@H]4[C@](C)(CO)CCC[C@@]4(C)C2=CC[C@]1(O)C3 | > 50 µM | > 50 µM | > 50 µM | > 50 µM | > 50 µM | > 50 µM | > 50 µM | > 50 µM | > 50 µM | > 50 µM | > 50 µM | > 50 µM | > 50 µM | > 50 µM | 
C[C@@H]1C(=O)[C@H]2C[C@]1(O)CC1=C2[C@]2(C)CCC[C@](C)(CO)[C@H]2CC1 | > 50 µM | > 50 µM | > 50 µM | > 50 µM | > 50 µM | > 50 µM | > 50 µM | > 50 µM | > 50 µM | > 50 µM | > 50 µM | > 50 µM | > 50 µM | > 50 µM | 
C=C1[C@@H]2CC[C@H]3[C@]4(C)CCCC(C)(C)[C@H]4C[C@@H](O)[C@]3(C2)[C@@H]1O | > 50 µM | > 50 µM | > 50 µM | > 50 µM | > 50 µM | > 50 µM | > 50 µM | > 50 µM | > 50 µM | > 50 µM | > 50 µM | > 50 µM | > 50 µM | > 50 µM | 
C=C1C(=O)[C@@]23CC[C@@H]4[C@@](C)(CO)CCC[C@@]4(C)C2=CC[C@@H]1C3 | 21.5 µM | 31 µM | 39.3 µM | 32 µM | 14.5 µM | 13.8 µM | 4.7 µM | 16.3 µM | 22.3 µM | 11.2 µM | 17.7 µM | 9.8 µM | 20.3 µM | 14 µM | 
C=C1C(=O)[C@@]23CC[C@@H]4C(C)(C)CCC[C@@]4(C)[C@@H]2[C@@H](O)C[C@@H]1C3 | 1.9 µM | 4.5 µM | 5.2 µM | 4.8 µM | 2.6 µM | 1.5 µM | 0.9 µM | 2.5 µM | 1.7 µM | 1.4 µM | 2.1 µM | 0.7 µM | 3.2 µM | 1.4 µM | 
C=C1C[C@]23C[C@H]1CC[C@H]2[C@]1(C)CCCC(C)(C)[C@H]1C[C@H]3O | > 50 µM | > 50 µM | > 50 µM | > 50 µM | > 50 µM | > 50 µM | > 50 µM | > 50 µM | > 50 µM | > 50 µM | > 50 µM | > 50 µM | > 50 µM | > 50 µM | 
